Here are results for three molecules from ChEMBL document CHEMBL3734675, “Synthesis, antimycobacterial and antibacterial activity of fluoroquinolone derivatives containing an 3-alkoxyimino-4-(cyclopropylanimo)methylpyrrolidine moiety” (2015).

Structures are written as SMILES. Values after ≈ are worked out from the molar mass of the structure shown. Bounds are passed on as bounds.

As usually defined, the MIC90 is an inhibitory concentration at the 90% level, which refers to growth in some studies and to a panel of isolates in others.

The assay concerns Mycobacterium tuberculosis. The experiment in a line: Antimycobacterial activity against isoniazid/rifampicin-resistant Mycobacterium tuberculosis 6133 clinical isolate incubated for 7 days by microplate Alamar Blue assay. The format is functional. Conditions: Mycobacterium tuberculosis, 6133, 168 h. The method, boiled down: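 Fluorescence read-out. MIC is the lowest concentration that reduces fluorescence by at least 90% relative to the mean of replicate bacterium-only controls. Isoniazid and rifampicin were included as reference drugs.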
Background: Resazurin is reduced to fluorescent resorufin, in cell work by metabolically active cells.
For `CCO/N=C1/CN(c2nc3c(cc2F)c(=O)c(C(=O)O)cn3C2CC2)CC1(C)CNC1CC1` (stereo not drawn), the MIC90 was found to be 0.11 µg/mL (≈ 0.24 µM).

As for `CO[C@H]1/C=C/O[C@@]2(C)Oc3c(C)c(O)c4c(O)c(c(/C=N/N5CCN(C)CC5)c(O)c4c3C2=O)NC(=O)/C(C)=C\C=C\[C@H](C)[C@H](O)[C@@H](C)[C@@H](O)[C@@H](C)[C@H](OC(C)=O)[C@@H]1C` [RIFAMPIN], the MIC90 is > 40 µg/mL.

`NNC(=O)c1ccncc1` [ISONIAZID] registered an MIC90 of 4 µg/mL (≈ 29.2 µM).
